Measured values pooled from the literature.
Lines come from different studies, so protocols differ.

| Structure (SMILES) | target or system | assay | test system | setting | endpoint | result |
| --- | --- | --- | --- | --- | --- | --- |
| CC(C)(C)[C@H](NC(=O)C(F)(F)F)C(=O)N1C[C@H]2[C@@H]([C@H]1C(=O)N[C@H](C#N)C[C@@H]1CCNC1=O)C2(C)C | Calu-3 | cell growth or viability | – | – | CC50 | > 100 µM |
| O=C1NC2(CCC2)C(=O)N1c1ccc(F)c(C(F)(F)F)c1 | – | metabolic stability | human, liver microsomes | – | microsomal CLint | 11 µL/min/mg |
| CC(C)Cc1cn([C@H]2[C@H]([C@H](O)[C@H](O)CO)OC(C(=O)O)=C[C@@H]2O)nn1 | – | shake flask | aqueous buffer | 2 h, pH 7.4 | logD | -0.54 |
| Cc1[nH]c(C)c(S(=O)(=O)Nc2ccc(S(F)(F)(F)(F)F)c(Cl)c2)c1C(=O)N1CCC(F)(F)C1 | – | metabolic stability | rat, liver microsomes | – | microsomal CLint | 20.5 µL/min/mg |
| N#C[C@@]1(n2ccc(N)nc2=O)O[C@H](CO)[C@@H](O)[C@H]1O | Calu-3 | cell growth or viability | – | – | CC50 | > 100 µM |
| CC(C)CCC(=O)N[C@H]1[C@H]([C@H](O)[C@H](O)CO)OC(C(=O)O)=C[C@@H]1O | – | shake flask | aqueous buffer | 2 h, pH 7.4 | logD | -0.88 |
| COc1ccc(NC(=O)N2CCCCN3[C@H](CN(C)C)[C@H](c4ccc(C#Cc5ccccc5)cc4)[C@@H]3C2)cc1 | THP-1 | cell growth or viability, ATP luminescence | – | 72 h | CC50 | 2.87 µM |
| Cc1[nH]c(C)c(S(=O)(=O)Nc2ccc(S(=O)(=O)F)c(Cl)c2)c1C(=O)N1CCC(F)(F)C1 | – | metabolic stability | human, liver microsomes | – | microsomal CLint | 31.7 µL/min/mg |
| CC/C(=C(\c1ccccc1)c1ccc(OCCN(C)C)cc1)c1ccccc1 | MCF7 | cell growth or viability, resazurin | – | 72 h | IC50 | 18.2 µM |
| CC(C)CC(=O)OC[C@H]1O[C@@](C#N)(c2ccc3c(N)ncnn23)[C@H](O)[C@@H]1O | HEp-2 | cell growth or viability, CCK-8 | – | 5 days | CC50 | > 100 µM |
| CC1(CC(F)(F)F)NC(=O)N(c2ccc(F)c(C(F)(F)F)c2)C1=O (centres unmarked) | – | metabolic stability | human, liver microsomes | – | microsomal CLint | < 7 µL/min/mg |
